Measured values taken from ChEMBL document CHEMBL3817745, “Structure-Activity Relationship for the 4(3H)-Quinazolinone Antibacterials” (J Med Chem, 2016).
Converted amounts (≈) assume the structure as drawn. The source made the active and inactive calls. The rule behind the calls is not given here.

Legend:
[1] = Hemolytic activity against human RBC at 64 ug/ml relative to control; assay type: ADME, cell-based, Erythrocyte; conditions: erythrocyte
How it was run: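 Hemolysis was measured at a fixed 64 μg/mL on a 10% red-cell suspension from heparinized human blood. Triton-X served as the positive control, and results are given as percent hemolysis.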

[2] = tested on: Staphylococcus epidermidis; assay: Antibacterial activity against Staphylococcus epidermidis ATCC 35547 incubated for 16 to 20 hrs by microdilution method; assay type: functional
How it was run: (§1)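 CLSI broth microdilution. 2-fold serial dilutions were made in cation-adjusted Mueller–Hinton broth, with 5% lysed horse blood added for Streptococcus strains, in triplicate. Inoculum 5×10^5 CFU/mL. Plates incubated 36 °C for 16–20 h. MIC taken as the lowest concentration visibly inhibiting growth.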

[3] = tested on: Klebsiella pneumoniae; assay: Antibacterial activity against Klebsiella pneumoniae ATCC 700603 incubated for 16 to 20 hrs by microdilution method; assay type: functional; how it was run: as §1
[4] = tested on: Staphylococcus haemolyticus; assay: Antibacterial activity against Staphylococcus haemolyticus ATCC 29970 incubated for 16 to 20 hrs by microdilution method; assay type: functional
[5] = tested on: Staphylococcus aureus; assay: Antibacterial activity against vancomycin/methicillin-resistant Staphylococcus aureus VRS1 clinical isolate incubated for 16 to 20 hrs by microdilution method; assay type: functional
[6] = tested on: Staphylococcus aureus; assay: Antibacterial activity against mecA-positive multidrug resistant Staphylococcus aureus NRS119 incubated for 16 to 20 hrs by microdilution method; assay type: functional
[7] = tested on: Enterococcus faecium; assay: Antibacterial activity against Enterococcus faecium NCTC 7171 incubated for 16 to 20 hrs by microdilution method; assay type: functional; how it was run: as §1
[8] = tested on: HepG2; assay: Cytotoxicity against human HepG2 cells incubated for 16 hrs by XTT assay; assay type: cell-based; conditions: HepG2, 16 h
How it was run: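 HepG2 cells were tested with an XTT viability read-out, in triplicate. IC50 was obtained by nonlinear regression.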

[9] = tested on: Mus musculus; assay: AUC (0 to last) in ICR mouse peritonitis model infected with methicillin resistant Staphylococcus aureus ATCC 27660 at 5 mg/kg, iv administered as single dose measured up to 8 hrs by UPLC analysis; assay type: ADME, organism-based; set-up: dose 5 mg/kg, route intravenous, time 0 - last; conditions: in vivo
How it was run: (§2)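 Fast PK: female ICR mice (n = 2 per time point) given single tail-vein iv injection at 5, 10 or 20 mg/kg in 25% DMSO/65% propylene glycol/10% water (2.5, 5 or 10 mg/mL); terminal cardiac blood at 5 min, 40 min, 2, 4, 8 h; plasma analysed by UPLC with internal standard calibration.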

[10] = tested on: Staphylococcus aureus; assay: Antibacterial activity against methicillin-susceptible Staphylococcus aureus ATCC 29213 incubated for 16 to 20 hrs by microdilution method; assay type: functional
[11] = tested on: Staphylococcus aureus; assay: Antibacterial activity against mecA-positive multidrug resistant Staphylococcus aureus COL NRS100 incubated for 16 to 20 hrs by microdilution method; assay type: functional
[12] = tested on: Bacillus cereus; assay: Antibacterial activity against Bacillus cereus ATCC 13061 incubated for 16 to 20 hrs by microdilution method; assay type: functional; how it was run: as §1
[13] = tested on: Streptococcus oralis; assay: Antibacterial activity against Streptococcus oralis ATCC 9811 incubated for 16 to 20 hrs by microdilution method; assay type: functional; how it was run: as §1
[14] = tested on: Pseudomonas aeruginosa; assay: Antibacterial activity against Pseudomonas aeruginosa […] incubated for 16 to 20 hrs by microdilution method; assay type: functional; how it was run: as §1
[15] = tested on: Staphylococcus aureus; assay: Antibacterial activity against mecA-positive methicillin/oxacillin/tetracycline-resistant Staphylococcus aureus ATCC 27660 incubated for 16 to 20 hrs by microdilution method; assay type: functional
[16] = tested on: Staphylococcus aureus; assay: Antibacterial activity against vancomycin/methicillin-resistant Staphylococcus aureus VRS2 clinical isolate incubated for 16 to 20 hrs by microdilution method; assay type: functional
[17] = tested on: Bacillus licheniformis; assay: Antibacterial activity against Bacillus licheniformis ATCC 12759 incubated for 16 to 20 hrs by microdilution method; assay type: functional; how it was run: as §1
[18] = tested on: Staphylococcus aureus; assay: Antibacterial activity against mecA-positive multidrug resistant Staphylococcus aureus NRS120 incubated for 16 to 20 hrs by microdilution method; assay type: functional
[19] = tested on: Streptococcus pyogenes; assay: Antibacterial activity against Streptococcus pyogenes ATCC 49399 incubated for 16 to 20 hrs by microdilution method; assay type: functional; how it was run: as §1
[20] = tested on: Enterococcus faecalis; assay: Antibacterial activity against vancomycin-resistant Enterococcus faecalis 99 clinical isolate incubated for 16 to 20 hrs by microdilution method; assay type: functional
[21] = tested on: Enterococcus faecalis; assay: Antibacterial activity against methicillin-susceptible Enterococcus faecalis ATCC 29212 incubated for 16 to 20 hrs by microdilution method; assay type: functional; how it was run: as §1
[22] = tested on: Acinetobacter baumannii; assay: Antibacterial activity against Acinetobacter baumannii ATCC 17961 incubated for 16 to 20 hrs by microdilution method; assay type: functional; how it was run: as §1
[23] = tested on: Klebsiella aerogenes; assay: Antibacterial activity against Enterobacter aerogenes ATCC 35029 incubated for 16 to 20 hrs by microdilution method; assay type: functional; how it was run: as §1
[24] = tested on: Escherichia coli; assay: Antibacterial activity against Escherichia coli ATCC 25922 incubated for 16 to 20 hrs by microdilution method; assay type: functional; how it was run: as §1
[25] = tested on: Staphylococcus aureus; assay: Antibacterial activity against Staphylococcus aureus COL expressing pbp2 antisense plasmid assessed as increase in zone of inhibition after 18 to 20 hrs in presence of xylose; assay type: functional, organism-based
How it was run: (§3)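 MRSA COL strains carrying pbpA, pbp2, mecA or pbp3 under antisense control were grown overnight on agar with 34 μg/mL chloramphenicol. Molten chloramphenicol agar with 0 or 50 mM xylose was seeded at 1×10^7 CFU/mL and set. Compound (10 μL) was spotted on the agar, and plates were incubated 36 °C for 18–20 h. Susceptibility with and without xylose induction was compared.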

[26] = tested on: Staphylococcus aureus; assay: Antibacterial activity against Staphylococcus aureus COL expressing pbp3 antisense plasmid assessed as increase in zone of inhibition after 18 to 20 hrs in presence of xylose; assay type: functional, organism-based; how it was run: as §3
[27] = tested on: Staphylococcus aureus; assay: Antibacterial activity against Staphylococcus aureus COL expressing pbpA antisense plasmid assessed as increase in zone of inhibition after 18 to 20 hrs in presence of xylose; assay type: functional, organism-based; how it was run: as §3
[28] = tested on: Staphylococcus aureus; assay: Antibacterial activity against Staphylococcus aureus COL expressing pbp2a antisense plasmid assessed as increase in zone of inhibition after 18 to 20 hrs in presence of xylose; assay type: functional, organism-based; how it was run: as §3
[29] = tested on: Staphylococcus aureus; assay: Antibacterial activity against methicillin-resistant Staphylococcus aureus NRS70 in ICR mouse neutropenic thigh infection model assessed as reduction in bacterial load at 20 mg/kg, sc tid administered every 8 hrs starting from 1 hr post infection and measured 7 hrs post last dose; assay type: functional, organism-based
How it was run: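 Female ICR mice (n = 8 per group) made neutropenic with ip cyclophosphamide 200 mg/kg at 4 days and 1 day pre-infection; 100 μL NRS70 (~1×10^6 CFU/mL in brain–heart infusion) injected im into right thigh; sc doses at 1, 9, 17 h; thighs harvested at 24 h, homogenized, plated in triplicate on LB agar; log10 CFU/g.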

[30] = tested on: Mus musculus; assay: AUC (0 to last) in ICR mouse peritonitis model infected with methicillin resistant Staphylococcus aureus ATCC 27660 at 10 mg/kg, iv administered as single dose measured up to 8 hrs by UPLC analysis; assay type: ADME, organism-based; set-up: dose 10 mg/kg, time 0 - last, route intravenous; conditions: in vivo, 8 h; how it was run: as §2
[31] = Ratio of hemolytic concentration for human RBC to MIC for methicillin-susceptible Staphylococcus aureus ATCC 29213
[32] = Ratio of IC50 for human HepG2 cells to MIC for methicillin-susceptible Staphylococcus aureus ATCC 29213
How it was run: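 HepG2 XTT cytotoxicity in triplicate, IC50 by nonlinear regression, divided by broth-microdilution MIC for ATCC 29213.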

Row | Compound | Activity [1] [%] | MIC [2] [µg/mL] | MIC [3] [µg/mL] | MIC [4] [µg/mL] | MIC [5] [µg/mL] | MIC [6] [µg/mL] | MIC [7] [µg/mL] | IC50 [8] [µg/mL] | AUClast [9] [µg·min/mL] | MIC [10] [µg/mL] | MIC [11] [µg/mL] | MIC [12] [µg/mL] | MIC [13] [µg/mL] | MIC [14] [µg/mL] | MIC [16] [µg/mL] | MIC [17] [µg/mL] | MIC [18] [µg/mL] | MIC [22] [µg/mL] | MIC [23] [µg/mL] | MIC [24] [µg/mL] | other results
1 | CS(=O)(=O)Nc1cccc(-n2c(/C=C/c3ccc(C#N)cc3)nc3ccccc3c2=O)c1 | < 1 | 0.125 (≈ 0.282 µM) | ≥ 16 | 0.125 (≈ 0.282 µM) | 0.5 (≈ 1.13 µM) | 0.5 (≈ 1.13 µM) | > 128 | 33.4 (≈ 75.5 µM) | 31 | 0.004 (≈ 0.00904 µM) | 0.5 (≈ 1.13 µM) | > 128 | > 128 | ≥ 16 | 0.125 (≈ 0.282 µM) | > 128 | 0.25 (≈ 0.565 µM) | ≥ 16 | ≥ 16 | ≥ 16 | MIC [15]: 0.25 µg/mL (≈ 0.565 µM); MIC [19]: > 128 µg/mL; MIC [20]: 128 µg/mL (≈ 289 µM); MIC [21]: > 128 µg/mL
2 | C#Cc1ccc(/C=C/c2nc3ccccc3c(=O)n2-c2cccc(C(=O)O)c2)cc1 |  |  |  |  |  |  |  |  |  |  |  |  |  |  |  |  |  |  |  |  | Activity [25]: inactive; Activity [26]: inactive; Activity [27]: Active; Activity [28]: Active; Activity [29]: Active
3 | CS(=O)(=O)Nc1cccc(-n2c(/C=C/c3ccc(F)cc3)nc3ccccc3c2=O)c1 | < 1 |  | ≥ 16 |  |  |  | ≥ 8 | 66 (≈ 152 µM) |  | 0.125 (≈ 0.287 µM) |  |  |  | ≥ 16 |  |  |  | ≥ 16 | ≥ 16 | ≥ 16 | AUClast [30]: 819 µg·min/mL
4 | CCO/N=C(\C(=O)N[C@@H]1C(=O)N2C(C(=O)[O-])=C(Sc3nc(-c4cc[n+](C)cc4)cs3)CS[C@H]12)c1nsc(NP(=O)(O)O)n1 |  |  |  |  |  |  |  |  |  |  |  |  |  |  |  |  |  |  |  |  | Activity [25]: Active; Activity [26]: Active; Activity [27]: Active; Activity [28]: Active
5 | N#Cc1ccc(/C=C/c2nc3ccccc3c(=O)n2-c2cccc(N)c2)cc1 | 3.3 | 0.125 (≈ 0.343 µM) | ≥ 16 | 1 (≈ 2.74 µM) | 8 (≈ 22 µM) | 4 (≈ 11 µM) | > 128 | 77.2 (≈ 212 µM) |  | 0.5 (≈ 1.37 µM) | 4 (≈ 11 µM) | > 128 | > 128 | ≥ 16 | 4 (≈ 11 µM) | > 128 | 4 (≈ 11 µM) | ≥ 16 | ≥ 16 | ≥ 16 | AUClast [30]: 204 µg·min/mL; MIC [19]: > 128 µg/mL; MIC [20]: 16 µg/mL (≈ 43.9 µM); MIC [21]: > 128 µg/mL
6 | O=c1c2ccccc2nc(/C=C/c2ccc(F)cc2)n1-c1cccc(O)c1 | < 1 |  | ≥ 16 |  |  |  | ≥ 8 | 16.4 (≈ 45.8 µM) | 466 | 0.25 (≈ 0.698 µM) |  |  |  | ≥ 16 |  |  |  | ≥ 16 | ≥ 16 | ≥ 16 | Ratio [31]: > 120; Ratio [32]: >30
